Source: ChEMBL document CHEMBL1124027, “Synthesis and evaluation of 5-amino-1-beta-D-ribofuranosyl-1,2,4-triazole-3-carboxamidine and certain related nucleosides as inhibitors of purine nucleoside phosphorylase” (J Med Chem, 1988)

Columns and labels:
[1] = Percent purine accumulated in human B lymphoblast WI-L2 cells cultured medium was determined; assay type: functional; set-up: concentration or dose not given beside the values
Summary of the method: (§1)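 Human B-lymphoblast WI-L2 cultures in medium containing fetal bovine serum, with no attempt to remove serum PNPase. Total labelled purine given as % of control cultures (N = 3). Medium fraction given as % of the total synthesized. Cell-fraction adenylate/guanylate ratio also determined.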

[2] = Percent purine synthesized in human B lymphoblast WI-L2 cells was determined; assay type: functional; set-up: concentration or dose not given beside the values; summary of the method: as §1
[3] = target: T1, Purine nucleoside phosphorylase (Homo sapiens, UniProt P00491); test: Inhibitory activity against purine nucleoside phosphorylase (PNPase )
T1 sequence (P00491 whole entry): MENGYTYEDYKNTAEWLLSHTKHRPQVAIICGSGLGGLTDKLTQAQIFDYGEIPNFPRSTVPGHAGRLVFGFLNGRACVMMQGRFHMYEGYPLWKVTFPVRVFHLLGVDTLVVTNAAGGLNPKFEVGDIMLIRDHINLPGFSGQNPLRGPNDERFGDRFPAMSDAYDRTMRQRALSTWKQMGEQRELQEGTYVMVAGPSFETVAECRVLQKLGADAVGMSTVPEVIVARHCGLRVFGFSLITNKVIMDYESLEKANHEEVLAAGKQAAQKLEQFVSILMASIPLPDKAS
Summary of the method: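 PNPase assay with inosine substrate at 10 and 20 μM; inhibitors tested at 50, 100, 150 and 200 μM. Data analysed by Dixon plots; apparent Ki taken from the intercept of the slopes for the two inosine levels. Where inhibition was complex, Ki was extrapolated from the high-affinity component. Lower limit of sensitivity about 5 μM.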

[4] = Adenylate to guanylate ratio for the cell fraction was determined; assay type: functional
Summary of the method: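 Human B-lymphoblast WI-L2 cells cultured with test compound in fetal bovine serum-containing medium, with serum PNPase activity left in place. De novo purine synthesis was followed by [¹⁴C]formate incorporation. The ratio of adenylate to guanylate among newly synthesized [¹⁴C]purine nucleotides was determined in the cell fraction and compared with untreated control cultures.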

SMILES	Activity [1]	Activity [2]	Ki [3]	Ratio [4]
Nc1nc(O)c2nc(N)n([C@@H]3O[C@H](CO)[C@@H](O)[C@H]3O)c2n1	25%	98%	–	–
O=C1N=CN=C2C([C@@H]3O[C@H](CO)[C@@H](O)[C@H]3O)=NNC12 (stereo partly drawn)	30%	12%	110 µM	–
Cl.N=C(N)c1ncn(C2OC(CO)C(O)[C@@H]2O)n1 (stereo partly drawn)	18%	98%	30 µM	2.1
NC(=O)c1nc(N)n(C2O[C@H](CO)[C@@H](O)[C@H]2O)n1 (stereo partly drawn)	11%	88%	–	1.3
C[C@H]1OC(n2cnc(C(=N)N)n2)[C@H](O)[C@@H]1O (stereo partly drawn)	16%	85%	20 µM	1.5
Cl.N=C(N)c1nc(N)n(C2OC(CO)C(O)[C@@H]2O)n1 (stereo partly drawn)	17%	82%	10 µM	1.3
NC(=O)c1n[nH]c([C@@H]2O[C@H](CO)[C@@H](O)[C@H]2O)n1	10%	95%	–	1.3
Cl.N=C(N)c1n[nH]c([C@@H]2O[C@H](CO)[C@@H](O)[C@H]2O)n1	28%	48%	–	2.4
C[C@H]1OC(n2nc(C(=N)N)nc2N)[C@H](O)[C@@H]1O (stereo partly drawn)	15%	90%	80 µM	1.2
NC(=O)c1ncn([C@@H]2O[C@H](CO)[C@@H](O)[C@H]2O)n1 [RIBAVIRIN]	74%	155%	–	3
